Results: ChEMBL document CHEMBL6096700, “Modulation of Mitochondria-Endoplasmic Reticulum Contacts (MERCs) by Small Molecules as a New Strategy for Restoring Lipid Metabolism in an Amyotrophic Lateral Sclerosis Model” (J Med Chem, 2025)
The source made the active and inactive calls. Where a SMILES comes first, the peptide text is derived from it. The star is where a group is joined. Cbz = O=C(OCc1ccccc1)*

Columns and labels:
[1] = Modulation of mitochondria-endoplasmic reticulum contacts in human HCT-116 cells expressing MERLIN by BRET assay; format: functional, cell-based
How it was run: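 MERLIN-HCT116 BRET biosensor cells (RLuc8 donor, mVenus acceptor) seeded at 4500/well for 24 h, then treated with compound overnight. Coelenterazine h 5 μM added for 8 min in the dark, read at RT. BRET = acceptor/donor emission minus RLuc8-only background, with DMSO, RLuc8 and RLuc8-mVenus controls; plates kept if Z'>0.7.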

HCT-116 [2] = assay: Cytotoxicity against human HCT-116 cells assessed as cell viability at 5 uM incubated for 24 hrs by MTT assay; format: toxicity, cell-based; details: hct-116, 24 h
How it was run: (§1)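 HCT116 cells grown in phenol red-free McCoy's 5A with 10% FBS and 1% penicillin/streptomycin. Exposed 24 h to compound at 1, 5 or 10 μM. Viability measured by MTT reduction to formazan read by absorbance, expressed as percent of untreated controls. Safety threshold >80% viability. Mean ± SEM of three independent experiments.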

[3] = Permeability of compound incubated for 2.5 hrs by PAMPA; format: ADME
How it was run: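 PAMPA-BBB: compounds in PBS/EtOH 70:30, pH 7.4, placed in a donor plate over a filter coated with porcine brain lipid in dodecane (20 mg/mL), with phosphate-buffer acceptor. Incubated 2 h 30 min at RT. Acceptor concentration read by absorbance at 2–5 wavelengths, three wells, two runs (mean ± SD). Ten reference drugs; CNS+ if Pe >4.4 × 10–6 cm s–1.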

HCT-116 [4] = assay: Induction of extracellular NBD-labeled cholesterol uptake in human HCT-116 cells at 1 uM incubated for 24 hrs followed by NBD-labeled cholesterol addition measured after 1 to 3 hrs by fluorescence based assay; format: functional, cell-based; details: time 25-27 hrs
How it was run: (§2)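 HCT116 cells seeded 24 h at 37 °C, 5% CO2, then treated with compound for 24 h. NBD-cholesterol added for 1 and 3 h. Cells washed three times with PBS, fluorescence read at 469/537 nm, compared with untreated cells. Mean ± SEM of three independent experiments.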

HCT-116 [5] = assay: Cytotoxicity against human HCT-116 cells assessed as cell viability at 1 uM incubated for 24 hrs by MTT assay; format: toxicity, cell-based; details: hct-116, 24 h; how it was run: as §1
Lymphoblastoid cell [6] = assay: Restoration of mitochondrial cristae structure in patient-derived Sporadic ALS lymphoblastoid cells at 5 uM incubated for 24 hrs by TEM analysis; format: functional, cell-based; details: Homo sapiens
How it was run: (§3)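 Control and sporadic ALS lymphoblasts with or without compound (5 μM, 24 h) were fixed 4 h at 4 °C in 4% paraformaldehyde/2.5% glutaraldehyde in 0.1 M phosphate pH 7.3. Postfixed in osmium tetroxide/potassium ferrocyanide, acetone-dehydrated, Spurr-embedded. 60 nm sections stained with lead citrate and imaged by TEM at 80 kV.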

Lymphoblastoid cell [7] = assay: Induction of extracellular NBD-labeled cholesterol uptake in patient-derived lymphoblastoid cells at 5 uM incubated for 24 hrs followed by NBD-labeled cholesterol addition measured after 1 hr in presence of SSO by fluorescence based assay; format: functional; details: Homo sapiens, time 25.0 hrs
Lymphoblastoid cell [8] = assay: Induction of extracellular NBD-labeled cholesterol uptake in patient-derived Sporadic ALS lymphoblastoid cells at 5 uM incubated for 24 hrs followed by NBD-labeled cholesterol addition measured after 1 hr in presence of EZE by fluorescence based assay; format: functional; details: Homo sapiens, time 25.0 hrs
How it was run: (§4)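 Lymphoblastoid lines from controls (C100, C112) and sporadic ALS patients (E2, E4) treated 24 h with compound at 5 μM. BLT1, SSO or EZE (10 μM) added 15 min before NBD-cholesterol, which was left for 1 h. Cells washed three times with PBS, fluorescence read at 469/537 nm. Run in triplicate; mean ± SEM.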

Lymphoblastoid cell [9] = assay: Induction of extracellular NBD-labeled cholesterol uptake in patient-derived lymphoblastoid cells at 5 uM incubated for 24 hrs followed by NBD-labeled cholesterol addition measured after 1 hr in presence of EZE by fluorescence based assay; format: functional; details: Homo sapiens, time 25.0 hrs
Lymphoblastoid cell [10] = assay: Induction of extracellular NBD-labeled cholesterol uptake in patient-derived Sporadic ALS lymphoblastoid cells at 5 uM incubated for 24 hrs followed by NBD-labeled cholesterol addition measured after 1 hr in presence of […] by fluorescence based assay; format: functional; details: Homo sapiens, time 25.0 hrs; how it was run: as §4
Lymphoblastoid cell [11] = assay: Induction of cholesteryl ester formation in patient-derived lymphoblastoid cells at 5 uM incubated for 24 hrs by Amplex assay; format: functional, cell-based; details: Homo sapiens
How it was run: (§5)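 Control and sporadic ALS lymphoblastoid cells treated 24 h with compound at 5 μM or vehicle. Lipids extracted from equal cell amounts with chloroform:methanol 2:1 (v/v). Organic phase dried, resuspended in assay buffer, and cholesteryl esters quantified with the Amplex cholesterol kit. Individual values reported.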

Lymphoblastoid cell [12] = assay: Modulation of mitochondria-endoplasmic reticulum contacts in patient-derived Sporadic ALS lymphoblastoid cells at 5 uM incubated for 24 hrs by Seahorse XF analysis; format: functional, cell-based; details: Homo sapiens
Lymphoblastoid cell [13] = assay: Induction of lipid droplet formation in patient-derived Sporadic ALS lymphoblastoid cells at 5 uM incubated for 24 hrs by TEM analysis; format: functional, cell-based; details: Homo sapiens; how it was run: as §3
HCT-116 [14] = assay: Modulation of mitochondria-endoplasmic reticulum contacts in human HCT-116 cells at 25 uM incubated for 1 hr by TEM analysis; format: functional, cell-based
HCT-116 [15] = assay: Induction of extracellular NBD-labeled cholesterol uptake in human HCT-116 cells at 5 uM incubated for 24 hrs followed by NBD-labeled cholesterol addition measured after 3 hrs by fluorescence based assay; format: functional, cell-based; details: time 27.0 hrs; how it was run: as §2
Lymphoblastoid cell [16] = assay: Induction of lipid droplet formation in patient-derived Sporadic ALS lymphoblastoid cells at 5 uM incubated for 24 hrs by LipidTOX Green/DAPI staining based analysis; format: functional; details: Homo sapiens
How it was run: (§6)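 Control and sporadic ALS lymphoblastoid cells treated 24 h with compound at 5 μM or vehicle, fixed in 4% PFA, washed in PBS. Lipid droplets stained 2 h with LipidTOX Green, nuclei with DAPI. Confocal imaging and image-based quantification of >100 cells per condition; mean ± SEM.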

Lymphoblastoid cell [17] = assay: Induction of extracellular NBD-labeled cholesterol uptake in patient-derived SOD1 ALS lymphoblastoid cells at 5 uM incubated for 24 hrs followed by NBD-labeled cholesterol addition measured after 1 hr by fluorescence based assay; format: functional; details: Homo sapiens, time 25.0 hrs
Lymphoblastoid cell [18] = assay: Induction of extracellular NBD-labeled cholesterol uptake in patient-derived lymphoblastoid cells at 5 uM incubated for 24 hrs followed by NBD-labeled cholesterol addition measured after 1 hr in presence of […] by fluorescence based assay; format: functional; details: Homo sapiens, time 25.0 hrs
Lymphoblastoid cell [19] = assay: Induction of extracellular NBD-labeled cholesterol uptake in patient-derived Sporadic ALS lymphoblastoid cells at 5 uM incubated for 24 hrs followed by NBD-labeled cholesterol addition measured after 1 hr by fluorescence based assay; format: functional; details: Homo sapiens, time 25.0 hrs
Lymphoblastoid cell [20] = assay: Induction of lipid droplet formation in patient-derived lymphoblastoid cells at 5 uM incubated for 24 hrs by LipidTOX Green/DAPI staining based analysis; format: functional; details: Homo sapiens; how it was run: as §6
Lymphoblastoid cell [21] = assay: Improvement in spare respiratory capacity in patient-derived Sporadic ALS lymphoblastoid cells at 5 uM incubated for 24 hrs by Seahorse XF analysis; format: functional, cell-based; details: Homo sapiens
How it was run: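 Control and sALS lymphoblasts plated at 200,000 cells/well on poly-L-lysine and cultured 24 h ± compound (5 μM). Then moved to bicarbonate-free DMEM with 2 mM glutamine, 5 mM glucose, 2% FBS, 1 mM pyruvate and 5 mM HEPES pH 7.4, 1 h without CO2. Seahorse Mito Stress OCR: basal, oligomycin 1 μM, FCCP 3 μM, antimycin/rotenone 2.5 μM each. Four replicates, mean ± SEM.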

Lymphoblastoid cell [22] = assay: Induction of extracellular NBD-labeled cholesterol uptake in patient-derived C9orf72-mutated familial ALS lymphoblastoid cells at 5 uM incubated for 24 hrs followed by NBD-labeled cholesterol addition measured after 1 hr by fluorescence based assay; format: functional; details: Homo sapiens, time 25.0 hrs
Lymphoblastoid cell [23] = assay: Induction of extracellular NBD-labeled cholesterol uptake in patient-derived Sporadic ALS lymphoblastoid cells at 5 uM incubated for 24 hrs followed by NBD-labeled cholesterol addition measured after 1 hr in presence of SSO by fluorescence based assay; format: functional; details: Homo sapiens, time 25.0 hrs; how it was run: as §4
Lymphoblastoid cell [24] = assay: Induction of cholesteryl ester formation in patient-derived Sporadic ALS lymphoblastoid cells at 5 uM incubated for 24 hrs by Amplex assay; format: functional, cell-based; details: Homo sapiens; how it was run: as §5

N#Cc1ccc(NC(=O)c2cc(Cl)ccc2O)cc1
EC50 [1]: 9.7 µM
Activity (HCT-116 [2]): Non-toxic
permeability [3]: Permeable
Activity (HCT-116 [4]): inactive
Activity (HCT-116 [5]): Non-toxic

O=C(Nc1ccc([N+](=O)[O-])cc1F)c1cc(Cl)ccc1O
EC50 [1]: 5.64 µM
Activity (HCT-116 [4]): inactive
Activity (HCT-116 [5]): Non-toxic

O=C(Nc1ccc([N+](=O)[O-])cc1Cl)c1cc(Cl)ccc1O [NICLOSAMIDE]
EC50 [1]: 5.68 µM
Activity (HCT-116 [4]): inactive
Activity (HCT-116 [5]): Non-toxic

O=C(Nc1ccc(F)cc1)c1cc(Cl)ccc1O
EC50 [1]: 20.2 µM

O=C(Nc1cccc([N+](=O)[O-])c1)c1cc(Cl)ccc1O
EC50 [1]: 8.32 µM
Activity (HCT-116 [2]): Non-toxic
permeability [3]: Permeable
Activity (HCT-116 [4]): inactive
Activity (HCT-116 [5]): Non-toxic

O=C(Nc1ccccc1)c1cc(Cl)ccc1O
Activity (Lymphoblastoid cell [6]): Active
Activity (Lymphoblastoid cell [7]): Active
Activity (Lymphoblastoid cell [8]): Active
Activity (Lymphoblastoid cell [9]): Active
Activity (Lymphoblastoid cell [10]): Not active; The Result Suggests That Cell Surface Hdl Scavenger Receptor B, Type 1 (Sr-B1) May Be Involved In Mechanism Of Action
Activity (HCT-116 [2]): Non-toxic
Activity (Lymphoblastoid cell [11]): Active
Activity (Lymphoblastoid cell [12]): Active
Activity (Lymphoblastoid cell [13]): Active
Activity (HCT-116 [14]): Active
Activity (HCT-116 [15]): Active
Activity (Lymphoblastoid cell [16]): Active
Activity (Lymphoblastoid cell [17]): inactive
permeability [3]: Permeable
Activity (Lymphoblastoid cell [18]): Not active; The Result Suggests That Cell Surface Hdl Scavenger Receptor B, Type 1 (Sr-B1) May Be Involved In Mechanism Of Action
Activity (Lymphoblastoid cell [19]): Active
Activity (Lymphoblastoid cell [20]): Active
Activity (Lymphoblastoid cell [21]): Active
Activity (HCT-116 [4]): inactive
Activity (Lymphoblastoid cell [22]): Active
Activity (Lymphoblastoid cell [23]): Active
Activity (Lymphoblastoid cell [24]): Active
Activity (HCT-116 [5]): Non-toxic

O=C(Nc1ccc([N+](=O)[O-])cc1Cl)c1cccc2ccccc12
EC50 [1]: 3.34 µM

CNC(=O)c1ccc(NC(=O)c2cc(Cl)ccc2O)cc1
EC50 [1]: 10.2 µM

O=C(Nc1ccc([N+](=O)[O-])cc1)c1cc(Cl)ccc1O
EC50 [1]: 2.44 µM
permeability [3]: Permeable
Activity (HCT-116 [4]): inactive

CC(C)C[C@@H](C=O)NC(=O)[C@H](CC(C)C)NC(=O)[C@H](CC(C)C)NC(=O)OCc1ccccc1 [MG-132] (Cbz-Leu-Leu-Leu-aldehyde)
EC50 [1]: 13.7 µM

O=C(Nc1ccc([N+](=O)[O-])cc1)c1cccc2ccccc12
EC50 [1]: 21.7 µM
